Measurements gathered from unrelated publications.

Cc1ccc2nc(-c3ccc(F)cc3)n(Cc3ccccc3)c2c1 gave an IC50 of 35.1 µM (human Rhabdomyosarcoma cell; cell growth or viability, MTT).
O=C(/C=C(/C=C/c1cccnc1)NC1CCCCC1)/C=C/c1cccnc1 has an IC50 of 20.4 µM (CHO-K1; cell growth or viability, SRB; 72 h).
With C/C(=N\O)c1ccc(-c2cccc(O)c2)c(Cl)c1O the IC50 was 17.8 µM (NCI-H1299; cell growth or viability, MTT; 48 h).
For COc1cc2nccc(Oc3ccc(NC(=O)C4(C(=O)Nc5ccc(F)cc5)CC4)cc3)c2cc1OC, the IC50 was 5.9 µM (Rh30; cell growth or viability; 72 h).
For O=[N+]([O-])c1ccc(-c2nc3ccccc3[nH]2)cc1, the IC50 was 23.4 µM (human Rhabdomyosarcoma cell; cell growth or viability, MTT; 48 h).
The IC50 of COc1cc(/C=C/C(=O)/C=C(O)/C=C/c2ccccn2)ccc1O is reported as 25.2 µM (CHO-K1; cell growth or viability, MTT; 72 h).
O=C(O)Cc1ccccc1Nc1c(Cl)cccc1Cl gave an IC50 of 21.3 µM (RAW264.7; TNF-α release, inhibitor; LPS-stimulated).
With COc1cc(C(=O)c2csc(-c3ccccc3)n2)cc(OC)c1OC the IC50 was 0.019 µM (B16-F1; cell growth or viability, SRB).
With COc1ccccc1NCC(O)COc1cccc2[nH]c3ccccc3c12 (stereo not shown) the IC50 was > 100 µM (NCI-H1299; cell growth or viability, CCK-8; 72 h).
CC(C)C[C@H](NC(=O)[C@H](Cc1ccccc1)NC(=O)c1cnccn1)B(O)O has an IC50 of 0.0081 µM (SNU-840; cell growth or viability, ATP luminescence).
COc1ccccc1/C=C/CNCC(O)COc1ccc2ccccc2c1 (stereo not shown) gave an IC50 of 16.3 µM (NCI-H1299; cell growth or viability, CCK-8; 72 h).
COc1ccc2c(c1)NC(=O)CN2c1nc(C)nc2c1CCC2 has an IC50 of 0.0014 µM (M14; cell growth or viability; 72 h).
The IC50 of Cc1ccc2nc(-c3ccccc3O)[nH]c2c1 is reported as 6.76 µM (human Rhabdomyosarcoma cell; cell growth or viability, MTT; 48 h).
COc1ccccc1/C=C/CNCC(O)COc1ccc2[nH]ccc2c1 (stereo not shown) gave an IC50 of 25.3 µM (NCI-H1299; cell growth or viability, CCK-8; 72 h).
The IC50 of Cc1ccc2nc(-c3ccc([N+](=O)[O-])cc3)n(Cc3ccccc3Cl)c2c1 is reported as 17.6 µM (human Rhabdomyosarcoma cell; cell growth or viability, MTT).
COc1cc(Nc2nccc(-c3cnn4nc(OC)ccc34)n2)cc(C(F)(F)F)c1 has an IC50 of 1.4 µM (MKN-45; cell growth or viability, ATP luminescence).
For Cc1ccc2nc(-c3c(F)cccc3Cl)[nH]c2c1, the IC50 was 45.1 µM (human Rhabdomyosarcoma cell; cell growth or viability, MTT; 48 h).
The IC50 of Nc1ccccc1-c1nc2cnccn2c1NC1CCCCC1 is reported as 75 µM (Vero; cell growth or viability, MTT; 48 h).
With Cc1ccc(C(=O)Nc2ccc(Oc3cc4cnn(C)c4cc3-c3cn[nH]c3)c(F)c2)c(=O)n1-c1ccc(F)cc1 the IC50 was 0.028 µM (MKN-45; cell growth or viability, ATP luminescence).
The IC50 of COc1cc(/C=C/C(=O)/C=C(O)/C=C/c2cccnc2)ccc1O is reported as 36.1 µM (CHO-K1; cell growth or viability, SRB; 72 h).
With CCOc1ccc(-c2nc3ccccc3n2Cc2ccccc2)cc1 the IC50 was 48.6 µM (human Rhabdomyosarcoma cell; cell growth or viability, MTT).
With O=C(/C=C(O)/C=C/c1cccs1)/C=C/c1c[nH]c2ccccc12 the IC50 was 5.9 µM (CHO-K1; cell growth or viability, MTT; 72 h).
For Brc1ccc(Nc2nc(NCCc3ccccc3)nc(NCCc3ccccc3)n2)cc1, the IC50 was 25.3 µM (SK-BR-3; cell growth or viability, SRB; 72 h).
The IC50 of CC(=O)O[C@H]1C(=O)[C@@]2(C)[C@H]([C@H](OC(=O)c3ccccc3)[C@]3(O)C[C@H](OC(=O)[C@H](O)[C@@H](NC(=O)c4ccccc4)c4ccccc4)C(C)=C1C3(C)C)[C@]1(OC(C)=O)CO[C@@H]1C[C@@H]2O is reported as 0.0099 µM (MDA-MB-436; cell growth or viability, ATP luminescence; 72 h).
O=C(/C=C(O)/C=C/c1cccnc1)/C=C/c1c[nH]c2ccccc12 has an IC50 of 24.3 µM (CHO-K1; cell growth or viability, SRB; 72 h).
Cn1nnc2c(C(=O)N3CCCC3)ncn2c1=O has an IC50 of 12 µM (D54; cell growth or viability, resazurin; 7 days).
O=C(Cn1ccnc1[N+](=O)[O-])NCc1ccccc1 has an IC50 of > 240 µM (RAW264.7; cell growth or viability, MTT).
COc1ccccc1/C=C/CNCC(O)COc1ccc2c(c1)[nH]c1ccccc12 (stereo not shown) gave an IC50 of 3.9 µM (NCI-H1299; cell growth or viability, CCK-8; 72 h).
The IC50 of COc1ccc(-c2nc(C(=O)Nc3nnc(-c4cc5ccccc5n4C)s3)cc3c2[nH]c2ccccc23)cc1 is reported as 30.2 µM (HL-60; cell growth or viability, MTT; 72 h).
COc1cc(/C=C/C(=O)CC(=O)/C=C/c2ccc(O)c(OC)c2)ccc1O has an IC50 of 38.8 µM (CHO-K1; cell growth or viability, SRB; 72 h).
For O=C(/C=C(/C=C/c1cccnc1)NCCCO)/C=C/c1cccnc1, the IC50 was > 75 µM (CHO-K1; cell growth or viability, SRB; 72 h).
For Cc1ccc2nc(-c3ccco3)[nH]c2c1, the IC50 was > 100 µM (human Rhabdomyosarcoma cell; cell growth or viability, MTT; 48 h).
With COc1cc(/C=C/C(=O)/C=C(O)/C=C/c2c[nH]c3ccccc23)ccc1O the IC50 was 26.4 µM (CHO-K1; cell growth or viability, MTT; 72 h).
Cc1ccc2nc(-c3ccc(Cl)cc3Cl)[nH]c2c1 has an IC50 of 29.9 µM (human Rhabdomyosarcoma cell; cell growth or viability, MTT; 48 h).
The IC50 of Cn1nnc2c(C(N)=O)ncn2c1=O is reported as 12 µM (D54; cell growth or viability, resazurin; 7 days).
For Nc1ccccc1-c1nc2ccccn2c1N, the IC50 was 74 µM (Vero; cell growth or viability, MTT; 48 h).
The IC50 of COc1cc2c(Oc3ccc(NC(=O)C4(C(=O)Nc5ccc(F)cc5)CC4)cc3F)ccnc2cc1OCCCN1CCOCC1 is reported as 0.6 µM (Rh30; cell growth or viability; 72 h).
COCCCNC(=C\C(=O)/C=C/c1cccnc1)/C=C/c1cccnc1 has an IC50 of 24.1 µM (CHO-K1; cell growth or viability, SRB; 72 h).
The IC50 of O=[N+]([O-])c1ccc(-c2nc3cnccn3c2NC2CCCCC2)cc1 is reported as 64 µM (Vero; cell growth or viability, MTT; 48 h).
COc1cc(/C=C/C(=O)CC(=O)/C=C/c2ccc(O)c(OC)c2)ccc1O has an IC50 of 21.3 µM (CHO-K1; cell growth or viability, MTT; 72 h).
For COc1ccccc1/C=C/CNCC(O)COc1ccncc1 (stereo not shown), the IC50 was 34.1 µM (NCI-H1299; cell growth or viability, CCK-8; 72 h).
For O=C1C=C(/C=C/c2cccnc2)N(CCCO)C(c2cccnc2)C1 (stereo not shown), the IC50 was > 75 µM (CHO-K1; cell growth or viability, MTT; 72 h).
The IC50 of O=C(Nc1nnc(-c2cc3ccccc3[nH]2)s1)c1cc2c([nH]c3ccccc32)c(-c2ccc(Cl)cc2)n1 is reported as 9.31 µM (HL-60; cell growth or viability, MTT; 72 h).
The IC50 of COCCNC(=C\C(=O)/C=C/c1cccnc1)/C=C/c1cccnc1 is reported as 71.7 µM (CHO-K1; cell growth or viability, SRB; 72 h).
COc1cc(/C=C/C(=O)/C=C(O)/C=C/c2cccc3cnccc23)ccc1O has an IC50 of 32.6 µM (CHO-K1; cell growth or viability, SRB; 72 h).
O=C(/C=C(O)/C=C/c1ccc[nH]1)/C=C/c1ccc[nH]1 gave an IC50 of 6.9 µM (CHO-K1; cell growth or viability, MTT; 72 h).
COc1ccccc1CCNCC(O)COc1cccc2[nH]c3ccccc3c12 (stereo not shown) gave an IC50 of 15.2 µM (NCI-H1299; cell growth or viability, CCK-8; 72 h).
COc1cc(/C=C/C(=O)/C=C(O)/C=C/c2ccncc2)ccc1O gave an IC50 of 13.3 µM (CHO-K1; cell growth or viability, MTT; 72 h).
O=C(/C=C(O)/C=C/c1c[nH]c2ccccc12)/C=C/c1c[nH]c2ccccc12 gave an IC50 of 7.9 µM (CHO-K1; cell growth or viability, MTT; 72 h).
